Sampled rows, rich in hits. Any-hit rate of the full collection: about 3.8%.
hERG rescue: hERG (human) protection from proarrhythmic block. AID 1511. activation (rescue from dofetilide block), less the hit threshold, % at 10 µM. Q12809. hit rate 0.51% among 310,000. CHO-hERG, FluxOR thallium flux, dofetilide IC70 present;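 active means activation above the mean of controls blocked by dofetilide plus 5 SD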;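 further: thallium influx through hERG after potassium depolarization seen as dye fluorescence rise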
KCNK3 block: human KCNK3 channel inhibition, primary screen. O14649. CHO-KCNK3 thallium flux, FluxOR fluorescence; active compounds read low. hit rate 0.84% among 340,000. B-score at 10 µM;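 active means B-score under library mean minus 4 SD, starting fluorescence ratio at most library mean plus 5 SD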;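 further: more negative B-score means stronger inhibition of thallium flux through KCNK3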
Kir21 block: inhibitors of mouse Kir2.1 inward-rectifier potassium channel | HEK293-Kir2.1, FluxOR thallium flux fluorescence; active compounds read low | B-score at 10 µM | hit rate 0.85% among 310,000 | AID 1672;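 active means fluorescence ratio B-score at or below minus 3 SD of library scores, with starting-brightness B-score within 2 SD, cut at about -4.2 in these data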;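 further: channel flux triggered by added potassium and thallium sulfate stimulus; B-score of peak minus minimum fluorescence over baseline after thallium stimulus; more negative B-score means stronger Kir2.1 block with less thallium influx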
KCNQ1 act: potentiators or activators of human KCNQ1 potassium channel. P51787. CHO-K1 KCNQ1, thallium flux FluxOR fluorescence; active compounds read high. B-score at 10 µM. hit rate 0.35% among 310,000;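 active means fluorescence ratio B-score, a plate-corrected score, at least three library SD, with initial intensity B-score within 5 SD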
Target sequence (P51787 whole entry, looked up): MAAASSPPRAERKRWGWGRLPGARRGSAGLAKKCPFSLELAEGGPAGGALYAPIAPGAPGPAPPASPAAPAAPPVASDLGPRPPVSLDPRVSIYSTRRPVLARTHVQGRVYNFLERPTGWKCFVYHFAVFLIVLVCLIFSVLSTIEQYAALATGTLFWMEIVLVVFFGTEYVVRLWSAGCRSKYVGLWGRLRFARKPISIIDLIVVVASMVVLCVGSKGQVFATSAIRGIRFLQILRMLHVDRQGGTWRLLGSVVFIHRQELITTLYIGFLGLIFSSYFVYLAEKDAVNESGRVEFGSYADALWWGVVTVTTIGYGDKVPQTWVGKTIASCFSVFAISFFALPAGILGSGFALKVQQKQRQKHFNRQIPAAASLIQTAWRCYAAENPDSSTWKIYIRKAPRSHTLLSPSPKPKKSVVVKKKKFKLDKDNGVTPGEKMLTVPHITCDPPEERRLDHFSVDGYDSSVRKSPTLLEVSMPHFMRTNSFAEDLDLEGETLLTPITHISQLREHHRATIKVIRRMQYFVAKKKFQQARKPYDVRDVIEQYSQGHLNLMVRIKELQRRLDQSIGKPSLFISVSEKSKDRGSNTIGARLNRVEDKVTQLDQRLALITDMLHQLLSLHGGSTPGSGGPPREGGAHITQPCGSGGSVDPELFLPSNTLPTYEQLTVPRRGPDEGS
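Schedule – 37 °C overnight plating, 90-min dark dye load, 20-min compound pretreatment · System – stable KCNQ1 CHO-K1 line · Probe or stimulus – thallium- and potassium-containing depolarizing buffer · Measured by – kinetic FluxOR fluorescence, 10 s baseline plus 110 s post-stimulus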
KCNK9 block: human KCNK9 channel inhibition | hit rate 1.2% among 310,000 | HEK293 KCNK9, FluxOR thallium flux fluorescence; active compounds read low | Q9NPC2 | B-score at 10 µM;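 active means ratio B-score over 3 SD below the library mean, with starting fluorescence within 5 SD of its mean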;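 further: negative B-score means less thallium flux so channel inhibition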
KCNQ1 inh: blocks the human KCNQ1 potassium channel. P51787. CHO-K1 KCNQ1, FluxOR thallium flux fluorescence; active compounds read high. B-score at 10 µM. hit rate 1.3% among 310,000. AID 2642;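 active means compounds whose thallium flux B-score, printed positive for inhibition, exceeds three library SD while starting fluorescence stays within three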;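 further: channel opened by potassium depolarization with thallium stimulus after 20 min compound exposure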
* = called active by the depositor; ! = repeats disagree.

O=C(c1nc2n(n1)C(c1ccc(Cl)cc1)C=C(c1ccccc1)N2)N1CCOCC1 (configuration not stated) was read as hERG rescue -15, KCNK3 block inactive, Kir21 block -4.6, KCNQ1 act inactive, KCNK9 block -6.8* and KCNQ1 inh inactive.
Screening O=C(CCC(=O)N1CCN(S(=O)(=O)c2ccc3ccccc3c2)CC1)NCC(F)(F)F returned hERG rescue -9, KCNK3 block inactive, Kir21 block -1.5, KCNQ1 act inactive, KCNK9 block inactive and KCNQ1 inh inactive.
`CNC(=O)NC(=O)COC(=O)c1ccccc1OCc1ccccc1` gave hERG rescue 8.3*, KCNK3 block inactive, Kir21 block 0.81, KCNQ1 act inactive, KCNK9 block inactive and KCNQ1 inh inactive.
CN(C)CCCn1cnc2c(c1=N)C(c1ccccc1)c1ccc3ccccc3c1O2 (configuration not stated) was read as hERG rescue -17, KCNK3 block inactive, Kir21 block -7.2*, KCNQ1 act inactive, KCNK9 block inactive and KCNQ1 inh inactive.
Screening CCN(CC)S(=O)(=O)c1cc(C(=O)Nc2cccnc2)ccc1Cl returned hERG rescue -13, KCNK3 block inactive, Kir21 block -0.03, KCNQ1 act inactive, KCNK9 block inactive and KCNQ1 inh inactive.
`COc1ccc(C2c3ccc4ccccc4c3Oc3ncn(CCO)c(=N)c32)cc1` (configuration not stated) gave hERG rescue -13, KCNK3 block inactive, Kir21 block -5.2*, KCNQ1 act inactive, KCNK9 block inactive and KCNQ1 inh inactive.
Screening O=C(Cn1nc(-c2cccc(Cl)c2)ccc1=O)NCC1COCCO1 (configuration not stated) returned hERG rescue -6, KCNK3 block inactive, Kir21 block 0.79, KCNQ1 act inactive, KCNK9 block inactive and KCNQ1 inh inactive.
`CCc1nnc(NC(=O)C2Cc3ccccc3CN2S(=O)(=O)CC)s1` (configuration not stated) gave hERG rescue -9, KCNK3 block inactive, Kir21 block -0.17, KCNQ1 act inactive, KCNK9 block inactive and KCNQ1 inh inactive.
COC(=O)CCc1c[nH]c2ccc([N+](=O)[O-])cc12 was read as KCNK3 block inactive.
CCOc1ccc(CNCCN2CCCC2)cc1 was read as hERG rescue -9, KCNK3 block inactive, Kir21 block -2, KCNQ1 act inactive, KCNK9 block inactive and KCNQ1 inh 7*.
`N#CC(c1ccc(Cl)cc1)N1CCOCC1` (configuration not stated) gave hERG rescue -4, KCNK3 block inactive, Kir21 block 0.07, KCNQ1 act inactive, KCNK9 block inactive and KCNQ1 inh inactive.
`CCCC(=O)c1ccc(-c2ccccc2)cc1` gave hERG rescue -1, KCNK3 block inactive, Kir21 block 0.01, KCNQ1 act inactive, KCNK9 block -7.4* and KCNQ1 inh inactive.
`Cc1ccc(S(=O)(=O)NNc2nc3ccccc3nc2C(F)(F)F)cc1` gave hERG rescue -5, KCNK3 block inactive, Kir21 block -0.06, KCNQ1 act inactive, KCNK9 block inactive and KCNQ1 inh inactive.
Screening CN(C)c1ccc(/C=C/C(O)=C2/C(=O)N(C)C3(C)CC2c2ccccc2O3)cc1 (configuration not stated) returned hERG rescue -17, Kir21 block -1.8, KCNQ1 act inactive, KCNK9 block inactive and KCNQ1 inh 7*.
`Clc1ccc(-[n+]2c(-c3cccc(Br)c3)[nH]c3nc4ccccc4nc32)cc1` gave hERG rescue -11, KCNK3 block inactive, Kir21 block -0.46, KCNQ1 act inactive, KCNK9 block inactive and KCNQ1 inh 10*.
CC1CCCN(C(=O)c2ccc(OC3CCN(CCc4ccccc4)CC3)cc2)C1 (configuration not stated) was read as hERG rescue -7, KCNK3 block inactive, Kir21 block -4.5*, KCNQ1 act inactive, KCNK9 block inactive and KCNQ1 inh inactive.
For CC(C)c1ccc(C2C3=C(CC(C)(C)CC3=O)NC3=C2C(=O)c2ccccc23)cc1 (configuration not stated) the results were hERG rescue -7, KCNK3 block inactive, Kir21 block -0.56, KCNQ1 act inactive, KCNK9 block inactive and KCNQ1 inh 11*.
CCCNC(=O)c1sc2c(c1C(=O)Nc1ccccn1)CCCC2 was read as hERG rescue -9, KCNK3 block inactive, Kir21 block -0.03, KCNQ1 act inactive, KCNK9 block inactive and KCNQ1 inh inactive.
`C/C(=N\N1CCN(C2c3ccccc3-c3ccccc32)CC1)c1cccnc1` gave hERG rescue -6, KCNK3 block inactive, Kir21 block 0.28, KCNQ1 act inactive, KCNK9 block inactive and KCNQ1 inh inactive.
Screening O=C(CCCc1nc(-c2ccc(Cl)cc2)no1)NC1CCCC1 returned hERG rescue -8, KCNK3 block inactive, Kir21 block -4.3*, KCNQ1 act inactive, KCNK9 block inactive and KCNQ1 inh inactive.
CCN1CCN(CC(=O)N2CCCC(C(=O)c3ccc(Oc4ccccc4)cc3)C2)CC1 (configuration not stated) was read as hERG rescue 5.5*, KCNK3 block inactive, Kir21 block -0.67, KCNQ1 act inactive, KCNK9 block inactive and KCNQ1 inh inactive.
Cc1ccccc1C(=O)c1cccn1CC(=O)NC(C)c1ccccc1 (configuration not stated) was read as hERG rescue 1, KCNK3 block inactive, Kir21 block -4.4*, KCNQ1 act inactive, KCNK9 block inactive and KCNQ1 inh inactive.
For CN(CCOc1ccccc1)CC(=O)Nc1cc([N+](=O)[O-])ccc1Cl the results were hERG rescue -12, KCNK3 block inactive, Kir21 block -4.7*, KCNQ1 act inactive, KCNK9 block inactive and KCNQ1 inh inactive.
CC(Sc1nnc2n1CCCCC2)C(=O)Nc1cccc(S(=O)(=O)N2CCOCC2)c1 (configuration not stated) was read as KCNK3 block inactive.
For Cc1nnc(SCC(=O)Nc2cc(C(N)=O)cc(C(N)=O)c2)n1-c1ccccc1 the results were hERG rescue -3, KCNK3 block inactive, Kir21 block 1.6, KCNQ1 act inactive, KCNK9 block inactive and KCNQ1 inh inactive.
`CC1CN(C(=O)Nc2ccc(Br)cc2Cl)CC(C)O1` (configuration not stated) gave hERG rescue -4, KCNK3 block inactive, Kir21 block 1.3, KCNQ1 act inactive, KCNK9 block inactive and KCNQ1 inh inactive.
For O=c1c(-c2cccc3ccccc23)[n+]([O-])c2ccccc2n1O the results were hERG rescue 9.5*, KCNK3 block inactive, Kir21 block -0.38, KCNQ1 act inactive, KCNK9 block inactive and KCNQ1 inh inactive.
For O=C(CCC1N=C2c3ccccc3N=C(SCc3ccc(F)cc3)N2C1=O)NCc1ccco1 (configuration not stated) the results were hERG rescue -18, KCNK3 block inactive, Kir21 block -1.8, KCNQ1 act inactive, KCNK9 block inactive and KCNQ1 inh inactive.
COc1ccc(OC)c(S(=O)(=O)n2ccnc2C(C)C)c1 was read as hERG rescue -6, KCNK3 block inactive, Kir21 block -0.07, KCNQ1 act inactive, KCNK9 block inactive and KCNQ1 inh inactive.
